In ChEMBL document CHEMBL2150952 (J Med Chem, 2011):

What was measured:
[1] = Drug uptake in skin of female rhesus monkey at 5 mg/kg, po measured 6 hrs post dose; format: ADME, organism-based, Macaca mulatta, Zone of skin; design: dose 5 mg/kg, route oral; conditions: in vivo
Liver [2] = test: Drug uptake in liver of Beagle dog at 5 mg/kg, po measured 6 hrs post dose; format: ADME, organism-based, Canis lupus familiaris; design: dose 5 mg/kg, route oral; conditions: in vivo
Mus musculus [3] = test: Antidiabetic activity in diet-induced obese C57BL6 mouse assessed as reduction in body weight gain at 20 mg/kg, po BID; format: functional; design: scale not given: the % may be the effect or the level left
Procedure, shortened: (§1)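 Male C57/Bl6 mice were fed a high fat diet for at least 18 weeks from 6 weeks of age, then given vehicle (1% methocel, bid) for 7 days and randomized by body weight. Oral dosing (qd or bid) ran for 28 days, with n = 8–10/group. Body weight, food intake and skin/eye scores were recorded twice weekly.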

[4] = Oral bioavailability in mouse; format: ADME, organism-based; conditions: in vivo
Procedure, shortened: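 Fasted male C57BL6 mice given 2 mg/kg IV and 10 mg/kg PO. Plasma drug levels measured by LC-MS/MS, mean of n = 3 animals, and PK parameters derived from these.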

Liver [5] = test: Drug level in liver of diet-induced obese C57BL6 mouse at 20 mg/kg, po BID; format: ADME, organism-based; design: dose 20 mg/kg, route oral; conditions: in vivo, read-out: Drug uptake
Procedure, shortened: (§2)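 eDIO mice were dosed orally for 4 weeks, either 20 mg/kg bid or 5 mg/kg qd. Liver, Harderian gland and skin were taken at trough at study termination, and compound concentration was measured by LC-MS.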

Acyl-CoA desaturase 1 [6] = target: T1, Acyl-CoA desaturase 1 (Rattus norvegicus, UniProt P07308); test: Inhibition of SCD-1 activity in Sprague-Dawley rat microsome assessed as reduction in [I-14C] stearoyl CoA desaturation by scintillation counting; format: microsomes
T1 sequence (P07308 whole entry): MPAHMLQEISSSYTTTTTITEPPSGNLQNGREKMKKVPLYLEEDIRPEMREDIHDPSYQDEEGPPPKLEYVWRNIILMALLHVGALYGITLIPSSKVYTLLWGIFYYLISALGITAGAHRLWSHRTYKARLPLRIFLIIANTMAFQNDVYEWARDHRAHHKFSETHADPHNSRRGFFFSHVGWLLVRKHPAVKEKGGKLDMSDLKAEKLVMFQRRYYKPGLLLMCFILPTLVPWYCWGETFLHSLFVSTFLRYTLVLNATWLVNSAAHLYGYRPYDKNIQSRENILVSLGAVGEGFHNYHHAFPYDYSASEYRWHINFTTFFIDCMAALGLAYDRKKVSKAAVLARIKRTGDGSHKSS

Mus musculus [7] = test: Toxicity in diet-induced obese C57BL6 mouse assessed as adverse effect in skin at 20 to 60 mg/kg, po BID measured within 4 weeks; format: organism-based; design: dose 20-60 mg/kg, route oral; conditions: in vivo, 672 h
Procedure, shortened: (§3)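 Male C57/Bl6 mice on high fat diet for at least 18 weeks from 6 weeks of age. Given 7 days vehicle run-in (1% methocel bid), then randomized by body weight and dosed orally at 20 or 60 mg/kg bid for 28 days (n = 8–10/group). Skin (hair loss/lesion) and eye (squint to closure) scored 0–3 twice weekly.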

Mus musculus [8] = test: Antidiabetic activity in diet-induced obese C57BL6 mouse assessed as reduction in glucose AUC at 3 to 7 mg/kg, po administered 1 hr before oral glucose administration measured 2 hrs thereafter; format: functional; conditions: dose mg/kg 3-7
Mus musculus [9] = test: Antidiabetic activity in diet-induced obese C57BL6 mouse assessed as reduction in glucose AUC at 7 to 10 mg/kg, po administered 1 hr before oral glucose administration measured 2 hrs thereafter; format: functional; conditions: dose mg/kg 7-10
[10] = Drug uptake in liver of female rhesus monkey at 5 mg/kg, po measured 6 hrs post dose; format: ADME, organism-based, Macaca mulatta; design: dose 5 mg/kg, route oral; conditions: in vivo
[11] = Drug uptake in skin of Beagle dog at 5 mg/kg, po measured 6 hrs post dose; format: ADME, organism-based, Canis lupus familiaris, Zone of skin; design: dose 5 mg/kg, route oral; conditions: in vivo
[12] = Drug uptake in eye of Beagle dog at 5 mg/kg, po measured 6 hrs post dose; format: ADME, organism-based, Canis lupus familiaris; design: dose 5 mg/kg, route oral; conditions: in vivo
Mus musculus [13] = test: Toxicity in diet-induced obese C57BL6 mouse assessed as reduction in food intake at 20 to 60 mg/kg, po BID; format: organism-based; design: dose 20-60 mg/kg, route oral; conditions: in vivo
Procedure, shortened: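 Obese male C57/Bl6 mice after at least 18 weeks of high fat diet and a 7-day vehicle run-in, randomized by body weight. Dosed orally at 20 or 60 mg/kg bid for 28 days (n = 8–10/group). Food consumption monitored twice weekly.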

[14] = Oral bioavailability in dog; format: ADME, organism-based, Canis lupus familiaris; conditions: in vivo
Mus musculus [15] = test: Antidiabetic activity in diet-induced obese C57BL6 mouse assessed as reduction in glucose AUC at 7 to 30 mg/kg, po administered 1 hr before oral glucose administration measured 2 hrs thereafter; format: functional; conditions: dose mg/kg 7-30
Procedure, shortened: (§4)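 Male C57/Bl6 mice were kept on a high fat diet for at least 14 weeks from 6 weeks of age, then fasted 16 h. Compound was given orally 1 h before a 2 g/kg oral glucose load.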

Mus musculus [16] = test: Inhibition of SCD activity in liver of diet-induced obese C57BL6 mouse assessed as reduction in desaturation induces at 20 mg/kg, po BID administered for 4 weeks; format: functional; conditions: 672 h
Liver [17] = test: Drug uptake in liver of C57BL6 mouse at 10 mg/kg, po measured 6 hrs post dose; format: ADME, organism-based; design: dose 10 mg/kg, route oral; conditions: in vivo
Acyl-CoA desaturase 1 [18] = target: T1, Acyl-CoA desaturase 1; test: Inhibition of SCD-1 activity in Sprague-Dawley rat Hepatocytes expressing organic anion transporting polypeptides assessed as reduction in [I-14C] […] desaturation by scintillation counting; format: cell-based, Hepatocyte
Procedure, shortened: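 Rat hepatocytes (4 × 10^6 cells/mL) were preincubated with compound for 15 min at 37 °C/5% CO2. 14C-stearic acid (final 0.5 μCi/mL) was then added for 1 h with shaking. Cells were washed, hydrolyzed in 2N NaOH at 75 °C for 1 h, acidified and extracted. Radiolabeled oleic and stearic acids were quantified by HPLC with flow scintillation detection. Mean of at least n = 3.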

Liver [19] = test: Drug uptake in liver of Sprague-Dawley rat at 10 mg/kg, po measured 6 hrs post dose; format: ADME, organism-based; design: dose 10 mg/kg, route oral; conditions: in vivo
[20] = Drug uptake in eye of female rhesus monkey at 5 mg/kg, po measured 6 hrs post dose; format: ADME, organism-based, Macaca mulatta; design: dose 5 mg/kg, route oral; conditions: in vivo
[21] = Oral bioavailability in rat; format: ADME, organism-based; conditions: in vivo
Mus musculus [22] = test: Antidiabetic activity in diet-induced obese C57BL6 mouse assessed as reduction in body weight gain at 60 mg/kg, po BID; format: functional; design: scale not given: the % may be the effect or the level left; procedure, shortened: as §1
Mus musculus [23] = test: Antidiabetic activity in po dosed diet-induced obese fasted C57BL6 mouse assessed as increase in glucose clearance administered 1 hr before glucose challenge measured 12 hrs thereafter by OGTT; format: functional; conditions: in the assay text read “2 hrs” for “12 hrs”; procedure, shortened: as §4
Acyl-CoA desaturase 1 [24] = target: T1, Acyl-CoA desaturase 1; test: Inhibition of rat SCD-1
[25] = Apparent permeability across pig LLC-PK1 cells; format: ADME, cell-based, Sus scrofa
[26] = Drug uptake in eye of Sprague-Dawley rat at 10 mg/kg, po measured 6 hrs post dose; format: ADME, organism-based; design: dose 10 mg/kg, route oral; conditions: in vivo
[27] = Drug uptake in eye of C57BL6 mouse at 10 mg/kg, po measured 6 hrs post dose; format: ADME, organism-based; design: dose 10 mg/kg, route oral; conditions: in vivo
Zone of skin [28] = test: Drug uptake in skin of Sprague-Dawley rat at 10 mg/kg, po measured 6 hrs post dose; format: ADME, organism-based; design: dose 10 mg/kg, route oral; conditions: in vivo
[29] = Drug level in harderian gland of diet-induced obese C57BL6 mouse at 20 mg/kg, po BID; format: ADME, organism-based; design: dose 20 mg/kg, route oral; conditions: in vivo, read-out: Drug uptake; procedure, shortened: as §2
Mus musculus [30] = test: Toxicity in diet-induced obese C57BL6 mouse assessed as adverse effect in eye at 20 to 60 mg/kg, po BID measured within 4 weeks; format: organism-based; design: dose 20-60 mg/kg, route oral; conditions: in vivo, 672 h; procedure, shortened: as §3
Zone of skin [31] = test: Drug uptake in skin of C57BL6 mouse at 10 mg/kg, po measured 6 hrs post dose; format: ADME, organism-based; design: dose 10 mg/kg, route oral; conditions: in vivo

SMILES: O=C(O)Cn1nnc(-c2cc(N3CCC(Oc4cc(F)ccc4Br)CC3)no2)n1 [MK-8245]
- Drug uptake [1]: Active
- Drug uptake (Liver [2]): Active
- Activity (Mus musculus [3]): 5%
- bioavailability [4]: 12%
- concentration (Liver [5]): 5000 nM
- IC50 (Acyl-CoA desaturase 1 [6]): 3 nM
- Activity (Mus musculus [7]): Non-toxic
- inhibition (INH) (Mus musculus [8]): 36%
- inhibition (INH) (Mus musculus [9]): 60%
- Drug uptake [10]: Active
- Drug uptake [11]: Active
- Drug uptake [12]: Active
- Activity (Mus musculus [13]): Non-toxic
- bioavailability [14]: 40%
- inhibition (INH) (Mus musculus [15]): 89%
- inhibition in vivo at 20 mg/kg (Mus musculus [16]): 63%
- Drug uptake (Liver [17]): Active
- IC50 (Acyl-CoA desaturase 1 [18]): 68 nM
- Drug uptake (Liver [19]): Active
- Drug uptake [20]: Active
- bioavailability [21]: 28%
- Activity (Mus musculus [22]): 5%
- ED50 (Mus musculus [23]): 7 mg/kg
- IC50 (Acyl-CoA desaturase 1 [24]): 3 nM
- Papp [25]: 3.8 ×10⁻⁶ cm/s
- Drug uptake [26]: Active
- Drug uptake [27]: Active
- Drug uptake (Zone of skin [28]): Active
- concentration [29]: 900 nM
- Activity (Mus musculus [30]): Non-toxic
- Drug uptake (Zone of skin [31]): Active
